The record followed here is ChEMBL document CHEMBL1135575, “Synthesis and structure-activity relationships of 3-aryloxindoles: a new class of calcium-dependent, large conductance potassium (maxi-K) channel openers with neuroprotective properties” (J Med Chem, 2002).

Series [1] in a line: (§1) Effect on Maxi-K-Mediated outward current in Xenopus laevis oocytes expressing cloned mSlo maxi-K channels at 20 uM. The series is classed as functional, Oocyte. The method in brief: (§2)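 Two-electrode voltage clamp on Xenopus oocytes expressing cloned mSlo. Steps of 500–750 ms ran from a holding potential of -60 to +140 mV in 20 mV increments, without and with compound at 20 μM in the chamber. Each experiment ended with 10 min of 50 nM iberiotoxin, and that residual current was subtracted. The IbTx-sensitive current is given as % of drug-free control, from at least five oocytes.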

Series [2] can be described thus: Effect on Maxi-K mediated outward current in Xenopus laevis oocytes expressing cloned mSlo maxi-K channels at 20 uM. Type of series: functional, Mus musculus, Oocyte. The procedure, abridged: as §2
In series [3] the test system is Rattus norvegicus. The series can be described thus: Neocortical infarct volume after IV administration (2 hr post-MCAO) in 9 rats by method A at the dose 0.1 mg/kg. The series is classed as functional. The method in brief:
(§3)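 Left MCA was permanently occluded by a subtemporal approach in male SHR (240–350 g) under ketamine/xylazine, with temperature kept at 36–38 °C. A single tail-vein bolus was given 2 h after occlusion, in vehicle of 2% DMSO and 98% propylene glycol. At 24 h the brain was perfused with 3% TTC, incubated 30 min at 37 °C and fixed. Neocortical infarct volume (mm3) was measured by planimetry of 2 mm slices and reported as mean (SE) and % reduction versus vehicle.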

Series [4] has as its system Rattus norvegicus. Description: Neocortical infarct volume after IV administration (2 hr post-MCAO) in 13 rats by method A at the dose 5.0 mg/kg. Type of series: functional. The method in brief: as §3
Series [5] concerns Rattus norvegicus. Description: Neocortical infarct volume after IV administration (2 hr post-MCAO) in 13 rats by method A at the dose 1.0 mg/kg. Type of series: functional. The method in brief:
as §3

Series [6] is filed under the species Rattus norvegicus. Description: Electrically stimulated [3H]glutamate release in hippocampal slices. Type of series: functional, Hippocampus. The procedure, abridged:
(§4)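 Hippocampal wedges (350 μm) from male Sprague–Dawley rats were washed in Krebs buffer with adenosine deaminase. They were loaded with 5 μCi [3H]-glutamate for 30 min at 37 °C, then superfused and collected as 5 min fractions. Release was evoked by field stimulation (35 mA, 10 Hz, 2 ms pulses, 1 min) at fractions 3 (S1) and 13 (S2). Compound was present from 30 min before S2. Data are S2/S1 ratios, analysed by ANOVA with Newman–Keuls.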

Series [7] has as its system Rattus norvegicus. The series can be described thus: Neocortical infarct volume after IV administration (2 hr post-MCAO) in 13 rats by method A at the dose 10.0 mg/kg. The series is classed as functional. The method in brief: as §3
Series [8] can be described thus: as §1. Type of series: functional, Mus musculus, Oocyte. The method in brief:
as §2

For series [9], the species on record is Rattus norvegicus. The series can be described thus: Electrically stimulated [3H]-glutamate release in hippocampal slices. The series is classed as functional, Hippocampus. The method in brief:
as §4

In series [10] the test system is Rattus norvegicus. The series can be described thus: Brain level concentration after IV administration (4.6 mg/kg) in male rats at 2 hours. Type of series: functional, organism-based. The procedure, abridged: (§5)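 Male Sprague–Dawley rats (ca. 225 g) got a tail-vein bolus of 2 mL/kg. Three animals per group were killed by CO2 at 0.25 and 2 h. Whole brain and blood were taken. Brain homogenates and plasma were extracted with CH3CN and assayed by HPLC with UV detection at 290 nm. Plasma is given in μg/mL and brain in μg/g wet weight, as mean ± SD.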

Series [11] deals with Rattus norvegicus. The series can be described thus: Plasma level concentration after IV administration (4.6 mg/kg) in male rats at 0.25 hours. The series is classed as functional, organism-based. The method in brief: as §5
Series [12] concerns Rattus norvegicus. Description: Neocortical infarct volume after IV administration (2 hr post-MCAO) in 9 rats by method B at the dose 0.01 mg/kg.
Series [13] concerns Rattus norvegicus. Description: Neocortical infarct volume after IV administration (2 hr post-MCAO) in 9 rats by method A at the dose 0.03 mg/kg. The series is classed as functional. The procedure, abridged:
as §3

Series [14] concerns Rattus norvegicus. The series can be described thus: Neocortical infarct volume after intraperitoneal administration (2 hr post-MCAO) in 11 rats by method B at the dose level 20(mg/kg). Type of series: functional. The method in brief:
(§6)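 Permanent left MCA occlusion in male SHR (240–350 g) under ketamine/xylazine, at 36–38 °C. Compound was given intraperitoneally 2 h after occlusion in 2% DMSO/98% propylene glycol. At 24 h, infarcts were stained with 3% TTC perfusion, slices were cut at 2 mm, and neocortical infarct volume was measured by planimetry. Results are given as mean (SE) and % reduction versus vehicle from the same study.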

Series [15] deals with Rattus norvegicus. The series can be described thus: Neocortical infarct volume after intraperitoneal administration (2 hr post-MCAO) in 11 rats by method B at the dose level 10(mg/kg). The series is classed as functional. The procedure, abridged: as §6
Series [16] relates to Rattus norvegicus. Description: Neocortical infarct volume after IV administration (2 hr post-MCAO) in 9 rats by method A at the dose 10.0 mg/kg; Toxic at 10.0% reduction level. The settings on record: in vivo.
The subject of series [17] is Rattus norvegicus. The series can be described thus: Plasma level concentration after IV administration (4.6 mg/kg) in male rats at 2 hours. Type of series: functional, organism-based. The procedure, abridged:
as §5

Series [18] has as its system Rattus norvegicus. The series can be described thus: Brain level concentration after IV administration (4.6 mg/kg) in male rats at 0.25 hours. The series is classed as functional, organism-based. The procedure, abridged:
as §5

Series [19] concerns Rattus norvegicus. The series can be described thus: Neocortical infarct volume after IV administration (2 hr post-MCAO) in 9 rats by method B at the dose 0.1 mg/kg. Type of series: functional.
Series [20] concerns Rattus norvegicus. The series can be described thus: Neocortical infarct volume after intraperitoneal administration (2 hr post-MCAO) in 9 rats by method A at the dose 10 mg/kg.

The structures appear in SMILES notation. Where “and” joins values, the source holds several entries; their conditions need not be identical. Identical values can stand only once.

For the molecule `O=c1[nH]c2cc(C(F)(F)F)ccc2n1-c1cc(Cl)ccc1O`, the Increase in series [1] stood at 132%.

For the molecule `CN1CCN(c2ccc(O)c(C3(O)C(=O)Nc4cc(C(F)(F)F)ccc43)c2)CC1` (configuration not stated), the Increase in [1] was found to be 91%.

Turning to `O=C1Nc2cc(C(F)(F)F)ccc2[C@@]1(O)c1cc(Cl)ccc1O`, the Increase in [1] amounted to 123%.

As to `O=C1Nc2c(C(F)(F)F)cccc2C1(O)c1cc(Cl)ccc1O` (configuration not stated), the Increase in series [1] amounted to 122%.

`COc1ccc(Cl)cc1C1(O)C(=O)Nc2ccc(C(F)(F)F)cc21` (configuration not stated): in series [2], the Increase was 109%.

Turning to `O=C1Nc2cc(C(F)(F)F)ccc2C1(O)c1cccc(Cl)c1` (configuration not stated), the Increase in [1] was 97%.

Regarding `O=C1Nc2cc(C(F)(F)F)ccc2C1(O)c1cc(Cl)ccc1O` (racemic) [listing 1 of 2 here], the Reduction in the series with Rattus norvegicus [3] is 4%; in the series on Rattus norvegicus [4], 10%; with Rattus norvegicus [5], 10%; with Rattus norvegicus [7], 4%. For the same molecule, the Control in the series filed under Rattus norvegicus [6] was 89% and 93%. In [1], the Increase was found to be 131%.

Turning to `Nc1ccc(C2(O)C(=O)Nc3cc(C(F)(F)F)ccc32)c(O)c1` (configuration not stated), in series [8], the Increase was determined as 92%.

Turning to `O=C1Nc2cc(C(F)(F)F)ccc2C1(O)c1ccccc1O` (configuration not stated), in series [1], the Increase amounted to 90%.

Consider `O=C1Nc2cc(C(F)(F)F)ccc2C1c1cc(Cl)ccc1O` (racemic), for which the Control in the series listed under Rattus norvegicus [9] worked out at 71%. Moreover, the Concentration in the series on Rattus norvegicus [10] is 0.23 µg/g; with Rattus norvegicus [11], 3.3 µg/mL; in the series on Rattus norvegicus [17], 0.28 µg/mL; with Rattus norvegicus [18], 2.4 µg/g. The Reduction with Rattus norvegicus [3] (0.1 mg/kg) was 9% and 0% and 6%; with Rattus norvegicus [13] it was 18%; in the series with Rattus norvegicus [14], 9%; with Rattus norvegicus [15], 24%; with Rattus norvegicus [19], 4% and 12%; in the series on Rattus norvegicus [20], 26%. For the same molecule, the Increase with Rattus norvegicus [12] is listed as -7%; in series [8], 164%. In addition, the Toxic entry in the series on Rattus norvegicus [16] was “Toxic”.

As to `O=C1Nc2ccc(F)cc2C1(O)c1cc(Cl)ccc1O` (configuration not stated), the Increase in [1] came out at 106%.

Consider `O=C1Nc2cc(C(F)(F)F)ccc2C1(O)c1cc(Cl)ccc1O` (racemic) [listing 2 of 2 here], for which the Concentration in the series on Rattus norvegicus [10] was 0.87 µg/g; with Rattus norvegicus [11], 1.2 µg/mL; in the series with Rattus norvegicus [17] it was 0.231 µg/mL; in the series with Rattus norvegicus [18], 1.34 µg/g.

For the molecule `O=C1Nc2cc(C(F)(F)F)ccc2C1(O)c1cc(Cl)cc(I)c1O` (configuration not stated), in series [1], the Increase is 124%.

With `Cc1ccc2c(c1)C(O)(c1cc(Cl)ccc1O)C(=O)N2` (configuration not stated), the Increase in series [1] was 100%.

In the case of `O=C1Nc2ccc([N+](=O)[O-])cc2C1(O)c1cc(Cl)ccc1O` (configuration not stated), in [1], the Increase turned out to be 78%.

As for `O=C1Nc2cc(Cl)cc(Cl)c2C1(O)c1cc(Cl)ccc1O` (configuration not stated), the Increase in series [1] stood at 117%.

`O=C1Nc2cc(C(F)(F)F)ccc2C1(O)c1c(O)ccc2ccccc12` (configuration not stated): in series [1], the Increase came out at 116%.

Regarding `O=C1Nc2cc(C(F)(F)F)ccc2C1(O)c1cc(Br)ccc1O` (configuration not stated), in series [1], the Increase was 89%.

For the molecule `O=C1Nc2cc(C(F)(F)F)ccc2C1(O)c1cc(F)ccc1O` (configuration not stated), the Increase in [1] is reported as 97%.

In the case of `O=C1Nc2cc(C(F)(F)F)ccc2C1(O)c1cc(Cl)c(Cl)cc1O` (configuration not stated), the Increase in series [1] is on record as 107%.

With `O=C1Nc2cc(C(F)(F)F)ccc2C1(O)c1cc(-c2ccccc2)ccc1O` (configuration not stated), the Increase in series [1] is on record as 106%.

On to `O=C1Nc2ccc(C(F)(F)F)cc2C1(O)c1cc(Cl)ccc1O` (configuration not stated), for which, in [1], the Increase is 108%.

Take `O=C1Nc2ccccc2C1c1cc(Cl)ccc1O` (configuration not stated): the Increase in [1] was found to be 139%.

For `O=C1Nc2cc(C(F)(F)F)ccc2C1(O)c1ccc(C(F)(F)F)cc1O` (configuration not stated), the Increase in [1] is 108%.

With `O=C1Nc2cc(C(F)(F)F)ccc2C1(O)c1cc(Cl)cc(Cl)c1O` (configuration not stated), the Increase in series [1] was found to be 108%.

For the molecule `O=C1Nc2cc(C(F)(F)F)ccc2C1(O)c1ccccc1` (configuration not stated), in [1], the Increase is 87%.

As to `Cc1ccc(O)c(C2(O)C(=O)Nc3cc(C(F)(F)F)ccc32)c1` (configuration not stated), the Increase in series [1] came to 106%.

As to `COc1ccc(Cl)cc1C1(O)C(=O)Nc2cc(C(F)(F)F)ccc21` (racemic), the Increase in series [1] is reported as 120%.

Consider `O=C1Nc2ccccc2C1(O)c1cc(Cl)ccc1O` (configuration not stated), for which, in series [1], the Increase is given as 95%.

For the molecule `O=C1Nc2cc(C(F)(F)F)ccc2C1(O)c1ccc(Cl)cc1O` (configuration not stated), the Increase in series [1] is 93%.

As for `O=C1Nc2cc(C(F)(F)F)ccc2C1(O)c1cc(I)ccc1O` (configuration not stated), the Increase in series [1] is recorded as 107%.

As to `COc1ccc(Cl)cc1C1C(=O)Nc2cc(C(F)(F)F)ccc21` (configuration not stated), the Increase in series [1] is recorded as 110%.

Regarding `O=C1Nc2cc(C(F)(F)F)ccc2C1(O)c1cccc(Cl)c1O` (configuration not stated), the Increase in series [1] turned out to be 116%.

Turning to `Nc1cc(O)c(C2(O)C(=O)Nc3cc(C(F)(F)F)ccc32)cc1Cl` (configuration not stated), the Increase in [8] amounted to 94%.

`COc1ccc(O)c(C2(O)C(=O)Nc3cc(C(F)(F)F)ccc32)c1` (configuration not stated): the Increase in series [1] turned out to be 81%.

`COc1ccc(Cl)cc1[C@]1(O)C(=O)Nc2cc(C(F)(F)F)ccc21` (stereo in doubt; (-)-7c): the Increase in series [1] is recorded as 116%.

Regarding `COc1ccc(Cl)cc1[C@]1(O)C(=O)Nc2cc(C(F)(F)F)ccc21` (stereo in doubt; (+)-7c), the Increase in series [1] is on record as 117%.

As for `O=C1Nc2cc(C(F)(F)F)cc(C(F)(F)F)c2C1(O)c1cc(Cl)ccc1O` (configuration not stated), in series [1], the Increase was 127%.

For `O=C1Nc2cc(C(F)(F)F)ccc2C1(O)c1cc(C(F)(F)F)ccc1O` (configuration not stated), in series [1], the Increase is listed as 130%.

`O=C1Nc2cc(C(F)(F)F)ccc2C1(O)c1cc(Cl)ccc1O` (single isomer, unassigned; (-)): the Increase in series [1] came to 141%.

In the case of `O=C1Nc2cccc(C(F)(F)F)c2C1(O)c1cc(Cl)ccc1O` (configuration not stated), in series [1], the Increase is 127%.
